From ChEMBL document CHEMBL1139257, “The absolute configuration plays an important role in muscarinic activity of BGT-A and its analogs” (Bioorg Med Chem, 2008)
Values belong to the compound of their own block, whether it stands above or below them. Activity calls are given as the source filed them. No cut-off for these calls is given here.

How the values were obtained:
[1] = (§1) Agonist activity at guinea pig mAChR assessed as stimulation of carbachol-induced iris muscle contraction; type: functional, tissue-based, Cavia porcellus
Method in brief: (§2)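 Iris contraction assay: EC50 (agonist concentration giving half-maximal response) and log concentration–response slopes obtained by nonlinear sigmoidal dose–response logistic curve fitting. Data given as means SEM; significance by Student's t-test, P < 0.05.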

[2] = Agonist activity at guinea pig mAChR assessed as stimulation of carbachol-induced iris muscle contraction relative to carbachol; type: functional; conditions: Cavia porcellus
Cavia porcellus [3] = species on record: Cavia porcellus; assay: (§3) Antagonist activity at guinea pig mAChR assessed as inhibition of carbachol-induced iris muscle contraction; type: functional, tissue-based
Method in brief: (§4)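 pA2 values derived by Arunlakshana–Schild analysis of contraction responses; data as means SEM.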

[4] = Displacement of [3H]NMS from mAChR in SD rat submandibulary gland by rapid filtration technique
Method in brief: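 Membranes from male SD rat (220–240 g) submandibulary glands, homogenised in ice-cold 0.32 M sucrose/50 mM Tris pH 7.4, spun at 1000g then 20,000g, at 4 °C. Membranes (0.1 mg protein) incubated at 37 °C with [3H]NMS and increasing compound concentrations in Tris buffer. Filtered through glass fibre, washed three times. Run in duplicate. IC50 by curve fit, Ki by Cheng–Prusoff.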

Oryctolagus cuniculus [5] = species on record: Oryctolagus cuniculus; assay: Mydriatic effect in rabbit assessed as change in pupil diameter under constant light at 0.02 M after 10 mins; type: functional
Method in brief: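 Rabbits (2.5–3.0 kg, either sex), randomised into groups of five. 0.05 ml agent dropped into left eye, right eye as control reference. Left pupil diameter (mm) read under constant light before and 10 min after dosing. Significance by Student's t-test, P < 0.05.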

[6] = as §3; type: functional, tissue-based, Cavia porcellus; method in brief: as §4
Cavia porcellus [7] = species on record: Cavia porcellus; assay: as §1; type: functional, tissue-based; method in brief: as §2
Oryctolagus cuniculus [8] = species on record: Oryctolagus cuniculus; assay: Myotic effect in rabbit assessed as change in pupil diameter under constant light at 0.02 M after 10 mins; type: functional
Method in brief: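 Twenty healthy rabbits (2.5–3.0 kg, either sex) were randomised into four groups of five. Left pupil diameter (mm) was read under constant light before and 10 min after 0.05 ml agent was dropped in; the right eye served as control reference. Significance by Student's t-test, P < 0.05.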

pEC50 [1]: 6.57
SMILES: C[N+](C)(C)CCOC(N)=O.[Cl-] [CARBACHOL]
Emax [2]: 100%

SMILES: CC(=O)O[C@@H]1CC2C[C@H](OC(=O)c3ccc([N+](=O)[O-])cc3)CC1N2C (some centres undefined)
Activity (Cavia porcellus [3]): inactive | Ki [4]: 450 µM | Activity (Oryctolagus cuniculus [5]): 3.7%

SMILES: CC(=O)O[C@H]1CC2C[C@@H](OC(=O)c3ccc([N+](=O)[O-])cc3)CC1N2C (some centres undefined)
pA2 [6]: 6.11 | Ki [4]: 3.7 µM | Activity (Oryctolagus cuniculus [5]): 35.1%

SMILES: CC(=O)O[C@@H]1CC2C[C@H](OC(=O)c3ccc(Cl)cc3)CC1N2C (some centres undefined)
Activity (Cavia porcellus [3]): inactive | Ki [4]: 73 µM | Activity (Oryctolagus cuniculus [5]): 3%

pEC50 [1]: 6.06 | Ki [4]: 0.04 µM
SMILES: CC(=O)O[C@H]1CC2C[C@@H](OS(=O)(=O)c3ccccc3)CC1N2C (some centres undefined)
Activity (Cavia porcellus [7]): Dose-dependent effect | Emax [2]: 87.1% | Activity (Oryctolagus cuniculus [8]): 44%

SMILES: CC(=O)O[C@@H]1CC2C[C@H](OS(=O)(=O)c3ccccc3)CC1N2C (some centres undefined)
Activity (Oryctolagus cuniculus [8]): 4.7%

SMILES: CC(=O)O[C@H]1CC2C[C@@H](OC(=O)c3ccc(Cl)cc3)CC1N2C (some centres undefined)
Ki [4]: 9 µM | Activity (Oryctolagus cuniculus [5]): 32.2%
